The text below walks through data of publication PMC12679438 (RSC Advances, 2025).

Data set [1] deals with BJ. The data set can be described thus: MTS cytotoxicity assay, 72 h, BJ fibroblasts. In kind it is cell-based, human. As to conditions: Homo sapiens, BJ, read-out: IC50 BJ. The method, boiled down:
(§1)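 Human lines were kept at 37 °C, 5% CO2 in recommended medium plus 10% FCS, penicillin–streptomycin, 2 mM glutamine, 1 mM bicarbonate, 1 mM pyruvate and 20 mM HEPES, and were mycoplasma-tested biweekly. Cells were exposed to test compound for 72 h on a robotic screening platform, then read by MTS. DMSO-treated cells were the negative control. IC50 came from dose–response curves, mean of ≥6 replicates.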
Background: Tetrazolium assays rely on reduction of a dye to a coloured formazan, in cell work by metabolically active cells.

Data set [2] has as its system K562. The data set can be described thus: MTS cytotoxicity assay, 72 h, K562. In kind it is cell-based, human. The conditions noted are these: Homo sapiens, K562, 72 h, read-out: IC50 K562. The method, boiled down: as §1
Data set [3] has as its system U2OS. Put plainly: MTS cytotoxicity assay, 72 h, U2OS. In kind it is cell-based, human. As to conditions: Homo sapiens, U2OS, read-out: IC50 U2OS. The method, boiled down: as §1
In data set [4] the test system is RAMOS. The data set can be described thus: MTS cytotoxicity assay, 72 h, RAMOS. Type of data set: cell-based, human. As to conditions: Homo sapiens, Ramos, read-out: IC50 RAMOS. The method, boiled down: as §1
For data set [5], the system named is Jurkat. The data set can be described thus: MTS cytotoxicity assay, 72 h, Jurkat. The conditions noted are these: Homo sapiens, Jurkat, read-out: IC50 Jurkat. Type of data set: cell-based, human. The method, boiled down: as §1
The test system of data set [6] is HCT116. Put plainly: MTS cytotoxicity assay, 72 h, HCT116. In kind it is cell-based, human. As to conditions: Homo sapiens, HCT-116, 72 h, read-out: IC50 HCT116. The method, boiled down:
as §1

The subject of data set [7] is HCT116-p53. Put plainly: MTS cytotoxicity assay, 72 h, HCT116-p53. In kind it is cell-based, human. As to conditions: Homo sapiens, read-out: IC50 HCT116-p53. In short, it runs like this: as §1
The test system of data set [8] is CCRF-CEM. Put plainly: MTS cytotoxicity assay, 72 h, CCRF-CEM. Type of data set: cell-based, human. The conditions noted are these: Homo sapiens, CCRF-CEM, read-out: IC50 CCRF-CEM. The method, boiled down:
as §1

Data set [9] deals with panel of human cell lines. Put plainly: MTS cytotoxicity assay, statements over groups of cell lines of the panel. As to conditions: for IC50: Homo sapiens; for IC50 / cytotoxicity in fibroblast cells: non-cancerous fibroblasts (BJ, MRC-5), stated together in the text. In kind it is cell-based. The method, boiled down:
as §1

Data set [10] deals with MRC-5. Put plainly: MTS cytotoxicity assay, 72 h, MRC-5 fibroblasts. In kind it is cell-based, human. As to conditions: Homo sapiens, MRC5, 72 h, read-out: IC50 MRC-5. The method, boiled down:
as §1

Data set [11] deals with A549. The data set can be described thus: MTS cytotoxicity assay, 72 h, A549. Type of data set: cell-based, human. The conditions noted are these: Homo sapiens, A549, 72 h, read-out: IC50 A549. In short, it runs like this:
as §1

Setting [12] is: 72 h, read-out: IC50 across all tested cell lines.

The structures appear in SMILES notation. Read-outs that look alike come from different tables or passages of the source.

On to `O=C(Nc1ccccc1)C1CN(c2cc(-c3ccccc3)n[nH]c2=O)C1` [Compound 8, 1-(3-oxo-6-phenyl-2,3-dihydropyridazin-4-yl)-N-phenylazetidine-3-carboxamide], for which the IC50 in data set [1], in [2], in [3], in data set [4], in [5] and in [6] was more than 50 µM each time. For the same compound, the concentration for half-maximal inhibition (IC50) in [7], in data set [8], in data set [9] (setting [12]), in data set [10] and in data set [11] was more than 50 µM in each case.

On to `COc1ccc(-c2cc(N3CC(C(=O)NCC(F)(F)F)C3)c(=O)[nH]n2)cc1` [Compound 37, 1-(6-(4-methoxyphenyl)-3-oxo-2,3-dihydropyridazin-4-yl)-N-(2,2,2-trifluoroethyl)azetidine-3-carboxamide], for which the half-maximal inhibitory concentration (IC50) in data set [1], in data set [2], in data set [3], in [4], in [5] and in data set [6] was more than 50 µM each time. The half-inhibitory concentration (IC50) in data set [7], in data set [8], in data set [9] (setting [12]), in [10] and in data set [11] was more than 50 µM throughout.

Regarding `O=C(NCC(F)(F)F)C1CN(c2cc(-c3ccc(F)cc3F)n[nH]c2=O)C1` [Compound 39, 1-(6-(2,4-difluorophenyl)-3-oxo-2,3-dihydropyridazin-4-yl)-N-(2,2,2-trifluoroethyl)azetidine-3-carboxamide], the IC50 in [1], in data set [2], in data set [3], in data set [4], in data set [5] and in data set [6] was more than 50 µM each time. Further, the concentration for half-maximal inhibition (IC50) in [7] was more than 50 µM; in [8] it was 26.8 µM; in [10] it was more than 50 µM; in [11], more than 50 µM. In data set [9], the “IC50 / cytotoxicity in fibroblast cells” value is “No significant cytotoxicity”.

For `O=C(NCC(F)(F)F)C1CN(c2cc(-c3ccc(Cl)cc3)n[nH]c2=O)C1` [Compound 38, 1-(6-(4-chlorophenyl)-3-oxo-2,3-dihydropyridazin-4-yl)-N-(2,2,2-trifluoroethyl)azetidine-3-carboxamide], the concentration for half-maximal inhibition (IC50) in data set [1] was more than 50 µM; in data set [2], more than 50 µM; in data set [3] it was more than 50 µM; in data set [4], more than 50 µM; in [5], 44.9 µM; in data set [6], more than 50 µM. Also, the IC50 was more than 50 µM in [7], 29.9 µM in [8], more than 50 µM in data set [10] and more than 50 µM in data set [11]. The “IC50 / cytotoxicity in fibroblast cells” value in data set [9] is “No significant cytotoxicity”.

Take `O=C(NCC(F)(F)F)C1CN(c2cc(-c3ccccc3)n[nH]c2=O)C1` [Compound 35, 1-(3-oxo-6-phenyl-2,3-dihydropyridazin-4-yl)-N-(2,2,2-trifluoroethyl)azetidine-3-carboxamide]: the half-maximal inhibitory concentration (IC50) in data set [1], in data set [2], in data set [3], in [4], in data set [5] and in [6] was more than 50 µM each time. Further, the concentration for half-maximal inhibition (IC50) in [7], in data set [8], in data set [9] (setting [12]), in [10] and in data set [11] was more than 50 µM in each case.

`O=C(NCC(F)(F)F)C1CN(c2cc(-c3ccncc3)n[nH]c2=O)C1` [Compound 34, 1-(3-oxo-6-(pyridin-4-yl)-2,3-dihydropyridazin-4-yl)-N-(2,2,2-trifluoroethyl)azetidine-3-carboxamide]: the IC50 in [1], in [2], in data set [3], in data set [4], in [5] and in data set [6] was more than 50 µM in each case. For the same compound, the 50% inhibitory concentration (IC50) in [7], in [8], in data set [9] (setting [12]), in [10] and in data set [11] was more than 50 µM in each case.

`O=C(Nc1ccccc1)C1CN(c2cc(-c3ccncc3)n[nH]c2=O)C1` [Compound 7, 1-(3-oxo-6-(pyridin-4-yl)-2,3-dihydropyridazin-4-yl)-N-phenylazetidine-3-carboxamide]: the IC50 in data set [1], in [2], in data set [3], in data set [4], in data set [5] and in data set [6] was more than 50 µM throughout. Besides, the concentration for half-maximal inhibition (IC50) in [7], in data set [8], in [9] (setting [12]), in [10] and in data set [11] was more than 50 µM throughout.

Regarding `O=C(Nc1ccccc1)C1CN(c2cc(-c3ccc(Cl)cc3)n[nH]c2=O)C1` [Compound 11, 1-(6-(4-chlorophenyl)-3-oxo-2,3-dihydropyridazin-4-yl)-N-phenylazetidine-3-carboxamide], the half-inhibitory concentration (IC50) in data set [1] is 34 µM; in data set [2] it was more than 50 µM; in data set [3] it was 26.9 µM; in data set [4] it was 10.4 µM; in data set [5], 33.2 µM; in data set [6], 38.9 µM. For the same compound, the IC50 in data set [7] was 37.9 µM; in data set [8] it was 23 µM; in [9] (read-out: IC50 across multiple cancer lines), 18 to 37 µM; in data set [10], 26 µM; in [11], 32 µM.

For `O=C(NCC(F)(F)F)C1CN(c2cc(-c3cccc(F)c3)n[nH]c2=O)C1` [Compound 36, 1-(6-(3-fluorophenyl)-3-oxo-2,3-dihydropyridazin-4-yl)-N-(2,2,2-trifluoroethyl)azetidine-3-carboxamide], the concentration for half-maximal inhibition (IC50) in [1], in data set [2], in [3], in data set [4], in data set [5] and in data set [6] was more than 50 µM in each case. The 50% inhibitory concentration (IC50) in [7], in data set [8], in data set [9] (setting [12]), in [10] and in data set [11] was more than 50 µM throughout.

The term IC50 denotes the concentration at which inhibition is half-maximal.
